Assay results published in ChEMBL document CHEMBL1275443, “Functional diversity among metallo-beta-lactamases: characterization of the CAR-1 enzyme of Erwinia carotovora” (2008).

Columns and labels:
[1] = test system: Pectobacterium atrosepticum; experiment: Ratio of Kcat to Km for Erwinia carotovora subsp. atroseptica DSM 30184 beta-Lactamase CAR-1
Procedure, shortened: (§1)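 Recombinant CAR-1, expressed in E. coli BL21(DE3)/pET9-CAR-1 and purified by DEAE-Sepharose then Mono Q chromatography in Zn-containing buffers. Enzyme was diluted in HZN buffer (50 mM HEPES-NaOH pH 7.5, 50 µM ZnSO4) with 20 µg/ml BSA and used at 1.9–3,800 nM.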

Bradyrhizobium japonicum = experiment: Ratio of Kcat to Km for Bradyrhizobium japonicum beta-Lactamase BJP-1
[2] = test system: Pectobacterium atrosepticum; experiment: Activity of Erwinia carotovora subsp. atroseptica DSM 30184 beta-lactamase CAR-1; procedure, shortened: as §1

C[C@@H](O)[C@H]1C(=O)N2C(C(=O)O)=C([C@H]3CCCO3)S[C@H]12
kcat/Km [1]: 4.4 ×10⁴ /M/s
kcat/Km (Bradyrhizobium japonicum): 6.8 ×10³ /M/s
Km [2]: 120 µM
kcat [2]: 5 s⁻¹

CCN1CCN(C(=O)N[C@@H](C(=O)N[C@@H]2C(=O)N3[C@@H]2SC(C)(C)[C@@H]3C(=O)O)c2ccccc2)C(=O)C1=O
kcat/Km [1]: 2.6 ×10⁴ /M/s
kcat/Km (Bradyrhizobium japonicum): 6.7 ×10⁴ /M/s
Km [2]: 340 µM
kcat [2]: 9 s⁻¹

CO/N=C(\C(=O)N[C@@H]1C(=O)N2C(C(=O)O)=C(CSc3nc(=O)c(O)nn3C)CS[C@H]12)c1csc(N)n1
kcat/Km [1]: 9.9 ×10⁴ /M/s
kcat/Km (Bradyrhizobium japonicum): 9.6 ×10⁴ /M/s
Km [2]: 130 µM
kcat [2]: 13 s⁻¹

C[C@@H](O)[C@H]1C(=O)N2C(C(=O)O)=C(SCCNC=N)C[C@H]12
kcat/Km (Bradyrhizobium japonicum): 6 ×10⁴ /M/s

CC(=O)OCC1=C(C(=O)O)N2C(=O)[C@@H](NC(=O)Cc3cccs3)[C@H]2SC1
kcat/Km [1]: 1.2 ×10⁶ /M/s
Km [2]: 200 µM
kcat [2]: 240 s⁻¹

CC1(C)S[C@@H]2[C@H](NC(=O)[C@H](C(=O)O)c3ccsc3)C(=O)N2[C@H]1C(=O)O
kcat/Km [1]: 1.3 ×10⁴ /M/s
Km [2]: 640 µM
kcat [2]: 9 s⁻¹

CC1(C)S[C@@H]2[C@H](NC(=O)Cc3ccccc3)C(=O)N2[C@H]1C(=O)O
kcat/Km [1]: 9.2 ×10³ /M/s
kcat/Km (Bradyrhizobium japonicum): 1.3 ×10⁵ /M/s
Km [2]: 200 µM
kcat [2]: 2 s⁻¹

CC(C)(O/N=C(\C(=O)N[C@@H]1C(=O)N2C(C(=O)[O-])=C(C[n+]3ccccc3)CS[C@H]12)c1csc(N)n1)C(=O)O
kcat/Km [1]: 2.9 ×10⁵ /M/s
Km [2]: > 561 µM
kcat [2]: > 160 s⁻¹

CO/N=C(\C(=O)N[C@@H]1C(=O)N2C(C(=O)O)=C(COC(N)=O)CS[C@H]12)c1ccco1
kcat/Km [1]: 3.6 ×10⁶ /M/s
kcat/Km (Bradyrhizobium japonicum): 5 ×10⁵ /M/s
Km [2]: 110 µM
kcat [2]: 400 s⁻¹

CO/N=C(\C(=O)N[C@@H]1C(=O)N2C(C(=O)[O-])=C(C[N+]3(C)CCCC3)CS[C@H]12)c1csc(N)n1
kcat/Km (Bradyrhizobium japonicum): 2 ×10² /M/s

CO/N=C(\C(=O)N[C@@H]1C(=O)N2C(C(=O)O)=C(COC(C)=O)CS[C@H]12)c1csc(N)n1
kcat/Km [1]: 1.5 ×10⁶ /M/s
kcat/Km (Bradyrhizobium japonicum): 1.4 ×10⁵ /M/s
Km [2]: 160 µM
kcat [2]: 250 s⁻¹

CO[C@@]1(NC(=O)Cc2cccs2)C(=O)N2C(C(=O)O)=C(COC(N)=O)CS[C@@H]21
kcat/Km [1]: 4.7 ×10³ /M/s
kcat/Km (Bradyrhizobium japonicum): 7.1 ×10⁴ /M/s
Km [2]: > 1570 µM
kcat [2]: > 7 s⁻¹

CC1(C)S[C@@H]2[C@H](NC(=O)[C@H](N)c3ccccc3)C(=O)N2[C@H]1C(=O)O
kcat/Km [1]: 3.2 ×10³ /M/s
kcat/Km (Bradyrhizobium japonicum): 1.9 ×10⁴ /M/s
Km [2]: 1600 µM
kcat [2]: 5 s⁻¹
